Reference: ChEMBL document CHEMBL1149910, “2-(6-aryl-3(Z)-hexen-1,5-diynyl)anilines as a new class of potent antitubulin agents” (J Med Chem, 2008)
Activity calls are given as the source filed them. No cut-off for these calls is given here.

Tests used:
MDA-MB-231 [1] = assay: Cell cycle arrest in human MDA-MB-231 cells assessed as accumulation of 4N cells at 18.0 uM after 24 hrs by flow cytometry; type: functional
MDA-MB-231 [2] = assay: Cell cycle arrest in human MDA-MB-231 cells assessed as accumulation at sub-G1 phase at 36.0 uM after 24 hrs by flow cytometry; type: functional
MDA-MB-231 [3] = assay: Cell cycle arrest in human MDA-MB-231 cells assessed as accumulation of 2N cells at 36.0 uM after 72 hrs by flow cytometry; type: functional
RXF 393 = assay: Cytotoxicity against human RXF393 cells; type: functional
Method in brief: (§1)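 Tested in the NCI in vitro antitumor screening protocol across a tumor cell line panel. GI₅₀ is the concentration producing a 50% reduction in cell growth.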

ACHN = assay: Cytotoxicity against human ACHN cells; type: functional; method in brief: as §1
SK-OV-3 = assay: Cytotoxicity against human SK-OV3 cells; type: functional; method in brief: as §1
MDA-MB-231 [4] = assay: Cell cycle arrest in human MDA-MB-231 cells assessed as accumulation at sub-G1 phase at 9.0 uM after 24 hrs by flow cytometry; type: functional
HCT-15 [5] = assay: (§2) Cytotoxicity against human HCT15 cells; type: functional; method in brief: as §1
OVCAR-8 = assay: Cytotoxicity against human OVCAR8 cells; type: functional; method in brief: as §1
MDA-MB-231 [6] = assay: Cell cycle arrest in human MDA-MB-231 cells assessed as accumulation of 4N cells at 27.0 uM after 24 hrs by flow cytometry; type: functional
SK-MEL-5 = assay: Cytotoxicity against human SK-MEL5 cells; type: functional; method in brief: as §1
MDA-MB-231 [7] = assay: Effect on microtubule depolymerization in human MDA-MB-231 cells at 18 uM after 2 hrs; type: functional, cell-based
Method in brief: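 MDA-MB-231/ATCC cells grown on glass coverslips (1 × 10⁴ cells) for 24 h, then exposed to 3.6, 9, 18, 27 or 36 µM at 37 °C for 2 h. Fixed in 4% paraformaldehyde, permeabilized with Triton X-100, and immunostained for α-tubulin and ninein with DAPI counterstain. Interphase microtubule networks compared with untreated cells by confocal microscopy.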

K562 [8] = assay: Cytotoxicity against human K562 cells; type: functional; method in brief: as §1
MDA-MB-231 [9] = assay: Cytotoxicity against human MDA-MB-231 cells; type: functional; method in brief: as §1
SNB-75 = assay: Cytotoxicity against human SNB75 cells; type: functional; method in brief: as §1
K562 [10] = assay: Cell cycle arrest in human K562 cells assessed as accumulation at S phase at 50 uM after 24 hrs by flow cytometry; type: functional
Method in brief: (§3)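 K-562 human leukemia cells were grown in RPMI 1640 with 10% fetal calf serum, glutamine and penicillin/streptomycin at 37 °C in 5% CO₂. Cells were exposed to compound at 50 µM for 24 h, then pelleted and PBS-washed. They were fixed in ice-cold ethanol for 30 min, treated with 1 mg/mL RNase A at 37 °C for 30 min, and stained with propidium iodide and Triton X-100 for 30 min at room temperature in the dark. Per-phase and sub-G1 percentages came from flow cytometry gating.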

MDA-MB-231 [11] = assay: Cell cycle arrest in human MDA-MB-231 cells assessed as accumulation at sub-G1 phase at 18.0 uM after 72 hrs by flow cytometry; type: functional
786-0 = assay: Cytotoxicity against human 786-0 cells; type: functional; method in brief: as §1
[12] = system: MDA-MB-231 (Homo sapiens); assay: Induction of apoptosis in human MDA-MB-231 cells assessed as induction of caspase 3 activation at 36 uM after 72 hrs by colorimetric assay relative to control
UACC-62 = assay: Cytotoxicity against human UACC62 cells; type: functional
Method in brief: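 NCI in vitro antitumor screening protocol; GI50 taken as the concentration giving 50% reduction in cell growth.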

MDA-MB-231 [13] = assay: Cell cycle arrest in human MDA-MB-231 cells assessed as accumulation at sub-G1 phase at 18.0 uM after 24 hrs by flow cytometry; type: functional
PC-3 = assay: Cytotoxicity against human PC3 cells; type: functional; method in brief: as §1
[14] = system: MDA-MB-231 (Homo sapiens); assay: Induction of apoptosis in human MDA-MB-231 cells assessed as induction of caspase 8 activation at 36 uM after 72 hrs by colorimetric assay relative to control
NCI-H23 = assay: Cytotoxicity against human NCI-H23 cells; type: functional; method in brief: as §1
MDA-MB-231 [15] = assay: Cell cycle arrest in human MDA-MB-231 cells assessed as accumulation at sub-G1 phase at 27.0 uM after 72 hrs by flow cytometry; type: functional
OVCAR-3 = assay: Cytotoxicity against human OVCAR-3 cells; type: functional; method in brief: as §1
MCF7 = assay: Cytotoxicity against human MCF7 cells; type: functional; method in brief: as §1
HCT-15 [16] = assay: as §2; type: functional; method in brief: as §1; remark: listed apart in the source
A549 = assay: Cytotoxicity against human A549/ATCC cells; type: functional; method in brief: as §1
MDA-MB-231 [17] = assay: Cell cycle arrest in human MDA-MB-231 cells assessed as accumulation of >4N cells at 3.6 uM after 24 hrs by flow cytometry; type: functional
SF-295 = assay: Cytotoxicity against human SF295 cells; type: functional; method in brief: as §1
SW-620 = assay: Cytotoxicity against human SW620 cells; type: functional; method in brief: as §1
K562 [18] = assay: Cell cycle arrest in human K562 cells assessed as accumulation at sub-G1 phase at 50 uM after 24 hrs by flow cytometry; type: functional; method in brief: as §3
HCT-116 = assay: Cytotoxicity against human HCT116 cells; type: functional; method in brief: as §1
MDA-MB-231 [19] = assay: Cell cycle arrest in human MDA-MB-231 cells assessed as accumulation at sub-G1 phase at 9.0 uM after 72 hrs by flow cytometry; type: functional
KM12 = assay: Cytotoxicity against human KM12 cells; type: functional; method in brief: as §1
MDA-MB-231 [20] = assay: Cell cycle arrest in human MDA-MB-231 cells assessed as accumulation of 2N cells at 18.0 uM after 72 hrs by flow cytometry; type: functional
[21] = read-out: LC50 (the source's name)

## Nc1ccccc1C#C/C=C\C#Cc1ccccc1C(F)(F)F
MDA-MB-231 [1]
  Activity: 31.9%
MDA-MB-231 [2]
  Activity: 23.6%
MDA-MB-231 [3]
  Activity: 6.5%
RXF 393
  GI50: 808 nM
  TGI: 4.62 µM
RXF 393; [21]
  CC50: 30.5 µM
ACHN
  GI50: 294 nM
  TGI: 15.7 µM
ACHN; [21]
  CC50: 48.3 µM
SK-OV-3
  GI50: 888 nM
  TGI: 24.7 µM
SK-OV-3; [21]
  CC50: 98.7 µM
MDA-MB-231 [4]
  Activity: 23.1%
HCT-15 [5]
  GI50: 1260 nM
OVCAR-8
  GI50: 962 nM
  TGI: 21.5 µM
OVCAR-8; [21]
  CC50: 80.7 µM
MDA-MB-231 [6]
  Activity: 30.7%
SK-MEL-5
  GI50: 541 nM
  TGI: 15 µM
SK-MEL-5; [21]
  CC50: 42.2 µM
MDA-MB-231 [7]
  Activity: Active
K562 [8]
  GI50: 1000 nM
MDA-MB-231 [9]
  GI50: 400 nM
  TGI: 1680 nM
MDA-MB-231 [9]; [21]
  CC50: 36.5 µM
SNB-75
  TGI: 18.8 µM
SNB-75; read-out: GI50
  GI50: 86.9 nM
SNB-75; [21]
  CC50: 100 µM
SNB-75; read-out: pGI50 (converted)
  GI50: 79.4 nM
K562 [10]
  Activity: 19.3%
MDA-MB-231 [11]
  Activity: 62.5%
786-0
  GI50: 700 nM
  TGI: 17.7 µM
786-0; [21]
  CC50: 67 µM
[12]
  fold change (FC): 3.4
UACC-62
  TGI: 808 nM
UACC-62; read-out: GI50
  GI50: 261 nM
UACC-62; [21]
  CC50: 29 µM
UACC-62; read-out: pGI50 (converted)
  GI50: 251 nM
MDA-MB-231 [13]
  Activity: 23.5%
PC-3
  GI50: 2350 nM
  TGI: 24.9 µM
PC-3; [21]
  CC50: 94.2 µM
[14]
  fold change (FC): 4
NCI-H23
  GI50: 273 nM
  TGI: 1890 nM
NCI-H23; [21]
  CC50: 47.8 µM
MDA-MB-231 [15]
  Activity: 65.4%
OVCAR-3
  GI50: 631 nM
MCF7
  GI50: 681 nM
  TGI: > 100 µM
MCF7; [21]
  CC50: > 100 µM
HCT-15 [16]
  GI50: 1260 nM
  TGI: 11.4 µM
HCT-15 [16]; [21]
  CC50: 51.1 µM
A549
  GI50: 745 nM
  TGI: 15.2 µM
A549; [21]
  CC50: 59.5 µM
MDA-MB-231 [17]
  Activity: 31.3%
SF-295
  GI50: 396 nM
  TGI: 2600 nM
SF-295; [21]
  CC50: 26.8 µM
SW-620
  GI50: 479 nM
  TGI: 19.7 µM
SW-620; [21]
  CC50: 69.2 µM
K562 [18]
  Activity: 19.4%
HCT-116
  GI50: 423 nM
  TGI: 12.5 µM
HCT-116; [21]
  CC50: 47.4 µM
MDA-MB-231 [19]
  Activity: 53.9%
KM12
  GI50: 371 nM
  TGI: 20.3 µM
KM12; [21]
  CC50: > 100 µM
MDA-MB-231 [20]
  Activity: 7.1%
